Experiment [1] in a line: Binding to amyloid beta (1 to 40) fibrils assessed as fold increase in compound fluorescence at 30 uM by fluorescence assay relative to control.
Experiment [2] is described as follows: Binding affinity to amyloid beta (1 to 40). A digest of the protocol:
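Aβ40 peptide in PBS (pH 7.4), brought to 200 final and shaken gently at 37 °C for 48 h to form fibrils, which were confirmed by ThT assay. Dye fluorescence was measured with the fibrils in PBS, with excitation and emission maxima determined by spectral scans. KD came from nonlinear regression fitting a one-site binding model, from 5 replicate experiments (N = 5).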

Each structure is given as a SMILES string.

As a reminder, the Kd is the constant that tells how readily two partners part at equilibrium.

In the case of `CNc1ccc(/C=C/c2cccc(OC)c2)cc1`, the Ratio in experiment [1] worked out at 9.3. Moreover, the dissociation constant Kd in experiment [2] came out at 17900 nM. Compound `CNc1ccc(-c2nc3ccccc3s2)cc1` showed a Kd in experiment [2] of 300 nM. That is a sub-micromolar value.

Take `CNc1ccc(/C=C/c2ccc(Br)cc2)cc1`: the Ratio in experiment [1] was 25.8. This compound also returned a Kd in experiment [2] of 1130 nM. The like results for `CN(CCO)c1ccc(/C=C/c2ccc(Br)cc2)cc1` were, in that order, 15.7 and 1840 nM.

`Cc1ccc2c(c1)sc(-c1ccc(N(C)C)cc1)[n+]2C` [THIOFLAVIN T]: in experiment [2], the Kd was 2300 nM. This lies in the single-digit micromolar range. As to `CN(CCO)c1ccc(/C=C/c2cccc(Br)c2)cc1`, the Ratio in experiment [1] was 8.91. In experiment [2], this compound registered a dissociation constant (Kd) of 2890 nM.

The values above are taken from ChEMBL document CHEMBL1275263, “Synthesis and evaluation of stilbene derivatives as a potential imaging agent of amyloid plaques” (Bioorg Med Chem, 2010).
